Measured values as given in ChEMBL document CHEMBL5303300, “EUbOPEN Chemogenomics Library - Multiplex” (2023).
Where “and” joins values, the source holds several entries; their conditions need not be identical. Equal values may be shown once.

Test system: U2OS
Test: Multiplex assay against U2OS
Assay type: toxicity, cell-based
Details: human, number of replicates 2
Procedure, shortened: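 Live cells were stained at seeding with Hoechst33342, BioTracker Green Microtubule Cytoskeleton Dye, MitoTracker Red and Annexin V Alexa Fluor 680, then imaged on a CQ1 microscope at 37°C and 5% CO2 after compound addition. CellPathfinder machine-learning gating split cells into Hoechst high-intensity objects or normal cells. Normal cells were split into healthy, pyknosed or fragmented nuclei, and pyknosed cells into mitotic or apoptotic. Tubulin, mitochondrial-mass and membrane-permeability phenotypes are per cents of healthy-nucleus cells.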

[1] = 12 h, 1 µM, compound concentration 1 uM
[2] = 12 h, 10 µM, compound concentration 10 uM
[3] = 24 h, 1 µM, compound concentration 1 uM
[4] = 24 h, 10 µM, compound concentration 10 uM
[5] = 48 h, 1 µM, compound concentration 1 uM
[6] = 48 h, 10 µM, compound concentration 10 uM

Cc1cn(CCN2CCN(c3ccccc3-c3cc(C#N)cc(C(=O)NCCCN4CCCC4)c3)CC2)c2ccccc12
Population Apoptotic (%) [1]: 100% and 75% | Population Healthy Nuclei (%) [1]: 73% and 79% | Population Hoechst High Intensity Objects (%) [1]: 0% | Population Membrane Permeable-Phenotype (%) [1]: 8% and 10% | Population Mitochondria Different-Phenotype (%) [1]: 25% and 38% | Population Mitotic Cells (%) [1]: 0% and 25% | Population Normal (%) [1]: 100% | Population Pyknosed Nuclei (%) [1]: 10% and 16% | Population Tubulin-Different-Phenotype (%) [1]: 38% and 27% | Population Apoptotic (%) [2]: 100% and 82% | Population Fragmented Nuclei (%) [2]: 37% and 13% | Population Healthy Nuclei (%) [2]: 37% and 53% | Population Hoechst High Intensity Objects (%) [2]: 0% | Population Membrane Permeable-Phenotype (%) [2]: 33% and 41% | Population Mitochondria Different-Phenotype (%) [2]: 62% and 56% | Population Mitotic Cells (%) [2]: 0% and 17% | Population Normal (%) [2]: 100% | Population Pyknosed Nuclei (%) [2]: 25% and 33% | Population Tubulin-Different-Phenotype (%) [2]: 91% | Total Cell Count [2]: 64 and 135 | Population Apoptotic (%) [3]: 73% and 87% | Population Healthy Nuclei (%) [3]: 54% and 85% | Population Hoechst High Intensity Objects (%) [3]: 0% | Population Membrane Permeable-Phenotype (%) [3]: 8% and 7% | Population Mitochondria Different-Phenotype (%) [3]: 23% and 47% | Population Mitotic Cells (%) [3]: 26% and 12% | Population Normal (%) [3]: 100% | Population Pyknosed Nuclei (%) [3]: 24% and 12% | Population Tubulin-Different-Phenotype (%) [3]: 29% and 24% | Population Apoptotic (%) [4]: 90% and 88% | Population Fragmented Nuclei (%) [4]: 18% and 32% | Population Healthy Nuclei (%) [4]: 42% and 24% | Population Hoechst High Intensity Objects (%) [4]: 0% and 1% | Population Membrane Permeable-Phenotype (%) [4]: 65% and 35% | Population Mitochondria Different-Phenotype (%) [4]: 47% and 78% | Population Mitotic Cells (%) [4]: 9% and 12% | Population Normal (%) [4]: 99% and 98% | Population Pyknosed Nuclei (%) [4]: 39% and 43% | Population Tubulin-Different-Phenotype (%) [4]: 94% and 92% | Total Cell Count [4]: 162 and 59 | Population Apoptotic (%) [5]: 88% and 81% | Population Healthy Nuclei (%) [5]: 60% and 81% | Population Hoechst High Intensity Objects (%) [5]: 0% | Population Mitochondria Different-Phenotype (%) [5]: 11% and 26% | Population Mitotic Cells (%) [5]: 11% and 18% | Population Normal (%) [5]: 100% | Population Pyknosed Nuclei (%) [5]: 22% and 14% | Population Tubulin-Different-Phenotype (%) [5]: 24% and 31% | Population Apoptotic (%) [6]: 100% and 92% | Population Fragmented Nuclei (%) [6]: 17% and 50% | Population Hoechst High Intensity Objects (%) [6]: 0% and 1% | Population Membrane Permeable-Phenotype (%) [6]: 74% and 40% | Population Mitochondria Different-Phenotype (%) [6]: 48% and 20% | Population Mitotic Cells (%) [6]: 0% and 7% | Population Normal (%) [6]: 100% and 98% | Population Pyknosed Nuclei (%) [6]: 38% and 41% | Population Tubulin-Different-Phenotype (%) [6]: 94% and 80% | Total Cell Count [6]: 168 and 63

COC(=O)Nc1nc2c(s1)-c1c(c(-c3cccnc3)nn1-c1ccc(C3(N(C)C)CC3)cc1)CC2.Cl.Cl
Population Apoptotic (%) [1]: 100% and 85% | Population Healthy Nuclei (%) [1]: 44% and 73% | Population Hoechst High Intensity Objects (%) [1]: 0% | Population Mitochondria Different-Phenotype (%) [1]: 3% and 12% | Population Mitotic Cells (%) [1]: 0% and 14% | Population Normal (%) [1]: 100% and 99% | Population Pyknosed Nuclei (%) [1]: 4% and 13% | Population Tubulin-Different-Phenotype (%) [1]: 51% and 39% | Population Apoptotic (%) [2]: 58% and 63% | Population Fragmented Nuclei (%) [2]: 96% and 73% | Population Hoechst High Intensity Objects (%) [2]: 0% | Population Membrane Permeable-Phenotype (%) [2]: 28% and 26% | Population Mitochondria Different-Phenotype (%) [2]: 7% and 15% | Population Mitotic Cells (%) [2]: 41% and 36% | Population Normal (%) [2]: 100% and 99% | Population Pyknosed Nuclei (%) [2]: 1% and 6% | Population Tubulin-Different-Phenotype (%) [2]: 32% and 49% | Total Cell Count [2]: 1083 and 863 | Population Apoptotic (%) [3]: 83% and 77% | Population Healthy Nuclei (%) [3]: 31% and 74% | Population Hoechst High Intensity Objects (%) [3]: 0% and 1% | Population Membrane Permeable-Phenotype (%) [3]: 5% | Population Mitochondria Different-Phenotype (%) [3]: 0% and 16% | Population Mitotic Cells (%) [3]: 16% and 22% | Population Normal (%) [3]: 100% and 98% | Population Pyknosed Nuclei (%) [3]: 9% and 17% | Population Tubulin-Different-Phenotype (%) [3]: 55% and 39% | Population Apoptotic (%) [4]: 75% and 71% | Population Fragmented Nuclei (%) [4]: 96% and 74% | Population Hoechst High Intensity Objects (%) [4]: 0% | Population Membrane Permeable-Phenotype (%) [4]: 25% and 13% | Population Mitochondria Different-Phenotype (%) [4]: 21% and 20% | Population Mitotic Cells (%) [4]: 25% and 28% | Population Normal (%) [4]: 99% | Population Pyknosed Nuclei (%) [4]: 1% and 8% | Population Tubulin-Different-Phenotype (%) [4]: 40% and 45% | Total Cell Count [4]: 1253 and 958 | Population Apoptotic (%) [5]: 85% and 76% | Population Healthy Nuclei (%) [5]: 31% and 63% | Population Hoechst High Intensity Objects (%) [5]: 0% | Population Membrane Permeable-Phenotype (%) [5]: 19% and 10% | Population Mitochondria Different-Phenotype (%) [5]: 9% and 14% | Population Mitotic Cells (%) [5]: 14% and 23% | Population Normal (%) [5]: 100% and 99% | Population Pyknosed Nuclei (%) [5]: 10% and 28% | Population Tubulin-Different-Phenotype (%) [5]: 66% and 45% | Population Apoptotic (%) [6]: 66% and 70% | Population Fragmented Nuclei (%) [6]: 95% and 76% | Population Hoechst High Intensity Objects (%) [6]: 0% | Population Membrane Permeable-Phenotype (%) [6]: 13% and 23% | Population Mitochondria Different-Phenotype (%) [6]: 13% and 26% | Population Mitotic Cells (%) [6]: 33% and 30% | Population Normal (%) [6]: 100% and 99% | Population Pyknosed Nuclei (%) [6]: 2% and 10% | Population Tubulin-Different-Phenotype (%) [6]: 50% and 51% | Total Cell Count [6]: 1346 and 1010
